From PubChem BioAssay
A selection: hits, their analogues and other compounds. The true share with any hit is near 4.3%.
STAT1 inh = STAT1 signaling inhibitors, primary screen, cell-based, HTS, luciferase reporter; 200,000 tested, 0.35% active; inhibition, % at 5.5 µM; NIH 3T3 STAT1-luciferase reporter, IFN-gamma, luminescence; AID 920, 2007;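 active = inhibition above a set limit, the mean inhibition across all tested compounds plus 3 SD, cut at about 34% in these data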;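 note: 0% = IFN-gamma with DMSO and 100% = IFN-gamma with 300 µM nifuroxazide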
STAT3 inh-1 = IL-6 driven STAT3 reporter inhibitors, primary screen, U3A cells, luciferase, luminescence, MLSCN library; IL-6 STAT3-luciferase reporter; host cell line lacks STAT1; inhibition, % at 5.5 µM; 190,000 tested, 0.89% active; AID 862, 2007;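 active = inhibition above the mean inhibition across all screened compounds plus 3 SD, cut at about 44% in these data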;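 note: 0% = DMSO only wells and 100% = 100 µM nifuroxazide control wells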
STAT3 act = IL-6 driven STAT3 reporter potentiators, primary screen, U3A cells, luciferase, luminescence, MLSCN library; activation (% of control), % at 5.6 µM; IL-6 STAT3-luciferase reporter; 100% = signal with IL-6 EC80 alone; 190,000 tested, 0.91% active; AID 871, 2007;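 active = activation above the screen-wide mean of compound activation plus 3 SD, cut at about 130% in these data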;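 note: 0% = background luminescence of wells with medium and substrate only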
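Material: STAT3-luciferase reporter U3A cells. Controls: IL-6-treated wells, 100% activation. Read-out: % activation versus median of IL-6-stimulated wells. Probe or stimulus: IL-6 stimulus at 33 ng/mL final. Timing: compound 1 h, then IL-6 6 h at 37 °C. Signal: reporter luminescence signal.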
STAT1 act = STAT1 signaling activators, primary screen, cell-based, HTS, luciferase reporter. 200,000 tested, 2.6% active. activation (% of control), % at 5.5 µM. NIH 3T3 STAT1-luciferase reporter, IFN-gamma, luminescence; 100% = IFN-gamma alone, no compound;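 active = activation above the screen-wide mean activation plus 3 SD, cut at about 130% in these data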;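 note: raw ratio to IFN-gamma control signal so 100% means no change and 0% no light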
STAT3 inh-2 = STAT3 reporter inhibitors, retest of hits, confirmation, U3A cells, luciferase, luminescence | 1,200 tested, 45% active | inhibition, % at 5.7 µM | shares compounds with STAT3 inh-1 | AID 1265, 2008 | IL-6 STAT3 luciferase reporter; cell line lacks STAT1;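 active = inhibition above the hit cutoff computed for the primary STAT3 screen, cut at about 44% in these data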;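 note: 0% = IL-6 plus DMSO and 100% = IL-6 plus nifuroxazide control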
NFkB inh STAT3ct = NF-kB reporter inhibitors in human cells, confirmation, counter-screen for STAT3 inhibitor project, cell-based, HEK293T, luciferase, TNF-alpha stimulus; shares compounds with STAT3 inh-1; AID 1308, 2008; inhibition, % at 5.7 µM; TNF-alpha induced; 1,200 tested, 36% active;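 active = inhibition above the mean of solvent-only control wells plus 3 SD, cutoff set per campaign, cut at about 13% in these data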;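 note: 0% = TNF-alpha with DMSO and 100% = TNF-alpha with MG high control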
STAT1 inh 2 = STAT1 reporter inhibitors, IFN-gamma induced, confirmation, counter-screen for STAT3 inhibitor project, cell-based, NIH 3T3, luciferase luminescence | shares compounds with STAT3 inh-1 | NIH 3T3 STAT1-luciferase reporter | inhibition, % at 5.7 µM | 1,200 tested, 27% active | AID 1317, 2008;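 active = inhibition above the mean plus 3 SD of solvent-only control wells, limit set per screening run, cut at about 16% in these data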;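 note: 0% = DMSO with IFN-gamma and 100% = nifuroxazide control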
Active calls of the source: *; . = not tested or not shown.

SMILES	STAT1 inh	STAT3 inh-1	STAT3 act	STAT1 act	STAT3 inh-2	NFkB inh STAT3ct	STAT1 inh 2
CN(C)S(=O)(=O)N1CCN(c2ccc([N+](=O)[O-])c(N3CCCCC3)c2)CC1	-2.3	-3.6	107.0	100.6	.	.	.
O=C(Nc1nonc1NC(=O)c1cccs1)c1cccs1	10.9	43.6*	66.2	91.2	46.9*	13.3*	7.5
CC(/C=N\NC(=O)Cn1c(C)nc2ccccc21)=C\c1ccccc1	20.2	69.6*	41.5	81.7	69.1*	15.0*	17.3*
Cc1ccc(C(=O)C[n+]2cc(-c3ccc(C)cc3)n3c2CCCCC3)cc1	27.9	70.6*	46.3	75.1	60.2*	-0.6	26.5*
Cn1nc(-c2ccc(C(=O)Nc3cccc(Cl)c3)cc2)c2ccccc2c1=O	6.1	21.3	80.3	94.3	.	.	.
c1c2c(cc3sc(N4CCCCC4)nc13)OCO2	10.7	62.1*	53.1	90.3	34.0	-1.0	-55.9
CCN(CC)S(=O)(=O)c1ccc(OC)c(NC(=S)Nc2ccc(C)c(C)c2)c1	-5.2	14.5	90.3	104.7	.	.	.
O=C(Nc1ccc(Br)cc1)c1ccc(N2C(=O)C3CC=C(Cl)CC3C2=O)cc1 (stereo unspecified)	-1.4	46.6*	63.7	101.3	33.0	-15.4	-17.4
CC(C)Cn1c(N)c(C(=O)COC(=O)CCc2nc3ccccc3s2)c(=O)n(C)c1=O	24.8	70.4*	41.5	76.3	74.5*	7.5	15.7
O=C1CSC(c2cccc([N+](=O)[O-])c2)N1c1ccccc1F (stereo unspecified)	-1.1	9.1	96.4	99.3	.	.	.
COc1cc(C(=O)Nc2ccc3c(c2)OCCO3)ccc1OC(C)C	-23.8	3.1	99.8	121.9	.	.	.
O=C(CSc1nc(-c2ccco2)cc(C(F)(F)F)n1)Nc1ccc(C(=O)N2CCCCC2)cc1	6.6	50.4*	62.2	94.1	46.5*	14.8*	17.7*
O=C(NCCc1ccccc1)c1ccc([N+](=O)[O-])cc1	-3.1	44.5*	67.4	102.9	10.0	-21.6	-67.3
CCOc1ccc(-c2c[n+]3c(n2-c2ccccc2)CCCCC3)cc1	28.2	56.5*	51.4	74.3	72.5*	5.3	28.0*
CCN(CC)C(=O)C1CCN(S(=O)(=O)c2ccc3oc4ccccc4c3c2)CC1	12.9	44.7*	68.4	88.2	33.0	5.0	10.7
Cc1ccc2[nH]c3c(N4CCN(Cc5ccc6c(c5)OCO6)CC4)ncnc3c2c1	30.9	54.2*	59.0	71.9	32.7	14.8*	17.4*
Cc1ccc(NC(=O)c2ccccc2O)cc1	-3.9	18.5	88.2	105.0	.	.	.
Cc1nc2ccc(NC(=O)c3cccs3)cc2c(=O)n1Cc1ccc(Cl)cc1	1.7	50.9*	59.6	96.9	43.1	6.0	-6.5
CCOc1cc(N2CCOCC2)c(OCC)cc1NC(=O)CN1CCCC1	3.3	-0.8	103.4	97.0	.	.	.
COc1ccc(OC)c(NC(=O)c2ccc3c(=O)n(CCc4ccccc4)c(=S)[nH]c3c2)c1	-1.8	7.4	93.1	101.6	.	.	.
Cc1ccc2nc(-c3cc(N)cc(N)c3)oc2c1	3.5	43.4*	65.1	96.8	25.3	4.6	-14.6
O=C(CCl)N1CCN2C(=O)c3ccccc3C12c1ccc(Cl)cc1 (stereo unspecified)	5.3	2.9	106.0	95.3	.	.	.
COc1ccc(CCNC(=O)c2cc(-c3ccc(Cl)c(Cl)c3)oc2C)cc1	-0.4	-3.6	101.8	100.3	.	.	.
CCOC(=O)c1sc(N(Cc2ccccc2)C(=O)COC(=O)c2ccccc2O)nc1C	-7.1	18.0	86.0	106.1	.	.	.
Cc1ccc(CN2CCN(Cc3ccc4cc(F)ccc4n3)CC2CCO)o1 (stereo unspecified)	-6.4	-24.2	125.5	104.6	.	.	.
SMILES	STAT1 inh	STAT3 inh-1	STAT3 act	STAT1 act	STAT3 inh-2	NFkB inh STAT3ct	STAT1 inh 2
O=C(Cc1ccc([N+](=O)[O-])cc1)Nc1ccc(Cl)cc1	0.3	-2.9	104.0	98.3	.	.	.
Cn1c(=Nc2ccccc2)sc2ccccc21	-9.5	2.8	102.8	108.7	.	.	.
Cn1c(-c2ccccc2)cnc1SCC(=O)N1CCCCC1	21.5	65.7*	46.6	80.2	40.8	0.4	-45.9
CC(NC(=O)c1ccc(OC2CCN(S(=O)(=O)N(C)C)CC2)cc1)C1CC1 (stereo unspecified)	-3.0	15.3	91.2	102.5	.	.	.
COc1cccc(C(=O)/C=C/Nc2cccc(O)c2)c1	19.9	102.1*	14.9	87.0	95.5*	13.8*	22.5*
Cc1sc2ncnc(N3CCN(CCOc4ccc(Cl)cc4)CC3)c2c1C	21.7	76.3*	37.1	79.9	76.9*	24.7*	19.6*
O=S1(=O)CCC(NC(=S)N2CCOCC2)C1 (stereo unspecified)	-5.1	-0.8	100.8	104.5	.	.	.
CC(=O)OC1COC(N2CCc3cc(Br)c([N+](=O)[O-])cc32)C(OC(C)=O)C1OC(C)=O (stereo unspecified)	-9.0	2.8	97.9	108.3	.	.	.
Brc1ccc(-c2cn3nc4c(nc3n2)CCCC4)cc1	29.7	76.6*	37.5	72.5	25.0	-38.0	-118.6
COc1ccc(CNC(=S)NC(C)CCc2ccccc2)cc1 (stereo unspecified)	2.0	-0.8	102.2	98.0	.	.	.
c1cncc(-c2nnc(-c3ccco3)o2)c1	-15.5	5.5	98.9	114.2	.	.	.
Cc1nn(C)c(C)c1/C=C/C(=O)c1ccc(Cl)cc1Cl	24.6	66.5*	45.9	76.2	64.6*	13.4*	16.0
CC(=O)Nc1ccc(/C=N/NC(=O)CNC(=O)c2ccccc2)cc1	-14.4	8.3	96.7	111.7	.	.	.
Cc1ccc(S(=O)(=O)C(C#N)c2nc3ccccc3nc2N2CCN(C)CC2)cc1 (stereo unspecified)	-10.3	43.5*	66.6	109.4	59.3*	19.4*	2.5
COc1ccc(CCN2C(=O)C3C4C=CC(C3C2=O)C2C(=O)N(CCc3ccc(OC)c(OC)c3)C(=O)C42)cc1OC (stereo unspecified)	13.7	67.6*	44.0	89.3	65.7*	29.1*	12.5
Cc1ccc(Sc2ccc(CN3CCCCC3)cc2[N+](=O)[O-])cc1	10.8	19.9	91.6	89.3	.	.	.
COc1ccc(N=CC2=C(O)c3ccccc3C2=O)cc1	14.9	92.2*	23.2	95.9	11.8	24.6*	-132.6
CCCCCn1c(=O)[nH]c2cc(C(=O)N3CCN(Cc4ccc5c(c4)OCO5)CC3)ccc2c1=O	15.1	87.1*	28.1	86.0	88.0*	42.0*	23.4*
O=C(c1cc(COc2c(F)cccc2F)on1)N1CCC(c2ccncc2)CC1	24.6	52.9*	57.0	76.5	59.0*	18.3*	19.5*
CC(=O)Nc1ccccc1OCC(=O)N(Cc1ccccc1)C(C)C	15.9	12.8	88.1	85.5	.	.	.
COc1ccc(/C=N/Nc2nncc3ccccc23)cc1	-22.4	64.2*	45.3	120.5	70.6*	51.1*	33.0*
